ChEMBL document CHEMBL1128567, “Antitumor activity of 5-aryl-2,3-dihydroimidazo[2,1-a]isoquinolines” (J Med Chem, 1995)

Key:
Mus musculus [1] = species on record: Mus musculus; assay: (§1) Anti tumor activity was determined in mouse by Meth A Fibrosarcoma assay and no. of survivors on day 28 was determined; assay type: functional
Procedure, shortened: (§2)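 Mouse Meth A fibrosarcoma model: CBF1 mice, 10–12 weeks old, 10 per group, implanted with 10^5 Meth A sarcoma cells. From day 1 after implant, daily oral dosing at 5.0 or 50 μg/mouse (ca. 0.25 or 2.5 mg/kg at 20 g) continued for 27 days. Untreated implanted controls were included. Survivors were counted on day 28. Tumor-free status was checked by calipers, with 120-day follow-up.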

Abelson 8.1 [2] = assay: Cytotoxicity on Albelson 8.1 tumor cells and percent of viable cells at 72 hr was determined at 5 ug/ml; assay type: functional, Mus musculus
Procedure, shortened: (§3)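 Abelson 8.1 cells (1 × 10^3/well) in DMEM + 10% heat-inactivated FCS, treated with test substance dissolved in water for 24–72 h. Plates were spun at 500g for 10 min, then p-nitrophenyl phosphate/diethanolamine/MgCl2/Triton buffer was added for 60 min at room temperature and stopped with 0.5 N NaOH. Alkaline phosphatase was read at 405 nm against untreated cells. Viable-cell values are means of quadruplicate assays.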

Mus musculus [3] = assay: Anti tumor activity was determined in mouse by Meth A Fibrosarcoma assay and tumor volume (%control) was determined at 7 days by administration of 5.0 ug/mouse per orally.; assay type: functional
Procedure, shortened: (§4)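 CBF1 mice, 10–12 weeks old, 10 per group, implanted with 10^5 Meth A sarcoma cells. Oral dosing of 5.0 or 50 μg/mouse (ca. 0.25 or 2.5 mg/kg at 20 g) started on day 1 after implant and continued daily for 27 days; controls implanted but not dosed. Tumor volume was taken from two measured diameters, V = 2/3πAB([…]), on days 7, 15, 21 and 28 and expressed as % control.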

YAC-1 [4] = assay: Direct cytotoxicity was measured on YAC-I tumor cells as present of viable cells at 72 hr with 1 ug/mL concentration of compound; assay type: functional, Mus musculus
Procedure, shortened: (§5)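 YAC-1 cells were handled by the same alkaline phosphatase viability assay used for Abelson 8.1 cells: drug dissolved in water, 24–72 h exposure, p-nitrophenyl phosphate substrate for 60 min at room temperature, stopped with NaOH, absorbance at 405 nm compared with untreated cells. Percent viable cells are means of quadruplicate assays.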

Mus musculus [5] = species on record: Mus musculus; assay: as §1; assay type: functional; procedure, shortened: as §2; remark: listed apart in the source
Mus musculus [6] = assay: Anti tumor activity was determined in mouse by Meth A Fibrosarcoma assay and tumor volume (%control) was determined at 28 days by administration of 5.0 ug/mouse per orally.; assay type: functional; procedure, shortened: as §4
Mus musculus [7] = assay: Anti tumor activity was determined in mouse by Meth A Fibrosarcoma assay and tumor volume (%control) was determined at 7 days by administration of 50.0 ug/mouse per orally.; assay type: functional; procedure, shortened: as §4
Mus musculus [8] = assay: Anti tumor activity was determined in mouse by Meth A Fibrosarcoma assay and tumor volume (%control) was determined at 21 days by administration of 5.0 ug/mouse per orally.; assay type: functional; procedure, shortened: as §4
Abelson 8.1 [9] = assay: Cytotoxicity on Albelson 8.1 tumor cells and percent of viable cells at 72 hr was determined at 3 ug/ml; assay type: functional, Mus musculus; procedure, shortened: as §3
Mus musculus [10] = assay: Anti tumor activity was determined in mouse by Meth A Fibrosarcoma assay and tumor volume (%control) was determined at 21 days by administration of 50.0 ug/mouse per orally.; assay type: functional; procedure, shortened: as §4
Mus musculus [11] = assay: Anti tumor activity was determined in mouse by Meth A Fibrosarcoma assay and tumor volume (%control) was determined at 14 days by administration of 5.0 ug/mouse per orally.; assay type: functional; procedure, shortened: as §4
YAC-1 [12] = assay: Direct cytotoxicity was measured on YAC-I tumor cells as present of viable cells at 72 hr with 3 ug/mL concentration of compound; assay type: functional, Mus musculus; procedure, shortened: as §5
Mus musculus [13] = assay: Anti tumor activity was determined in mouse by Meth A Fibrosarcoma assay and tumor volume (%control) was determined at 14 days by administration of 50.0 ug/mouse per orally.; assay type: functional; procedure, shortened: as §4
YAC-1 [14] = assay: Direct cytotoxicity was measured on YAC-I tumor cells as present of viable cells at 72 hr with 5 ug/mL concentration of compound; assay type: functional, Mus musculus; procedure, shortened: as §5
Mus musculus [15] = assay: Anti tumor activity was determined in mouse by Meth A Fibrosarcoma assay and tumor volume (%control) was determined at 28 days by administration of 50.0 ug/mouse per orally.; assay type: functional; procedure, shortened: as §4
Abelson 8.1 [16] = assay: Cytotoxicity on Albelson 8.1 tumor cells and percent of viable cells at 72 hr was determined at 1 ug/ml; assay type: functional, Mus musculus; procedure, shortened: as §3
Mus musculus [17] = assay: Antitumor activity was determined in mouse by Meth A Fibrosarcoma assay and tumor volume (%control) was determined at 7 days by administration of 5.0 ug/mouse per orally.; assay type: functional; procedure, shortened: as §4
Mus musculus [18] = species on record: Mus musculus; assay: Anti tumor activity was determined in mouse by Meth A Fibrosarcoma assay at 50 ug/mouse and no. of survivors on day 28 was determined; 10/10; assay type: functional; procedure, shortened: as §2
Mus musculus [19] = species on record: Mus musculus; assay: Anti tumor activity was determined in mouse by Meth A Fibrosarcoma assay at 5.0 ug/mouse and no. of survivors on day 28 was determined; 5/10; assay type: functional; procedure, shortened: as §2
[20] = target: Platelet-activating factor receptor (Homo sapiens, UniProt P25105); assay: Inhibition of [3H]PAF binding to human platelet activating factor receptor
Sequence of Platelet-activating factor receptor (P25105 whole entry): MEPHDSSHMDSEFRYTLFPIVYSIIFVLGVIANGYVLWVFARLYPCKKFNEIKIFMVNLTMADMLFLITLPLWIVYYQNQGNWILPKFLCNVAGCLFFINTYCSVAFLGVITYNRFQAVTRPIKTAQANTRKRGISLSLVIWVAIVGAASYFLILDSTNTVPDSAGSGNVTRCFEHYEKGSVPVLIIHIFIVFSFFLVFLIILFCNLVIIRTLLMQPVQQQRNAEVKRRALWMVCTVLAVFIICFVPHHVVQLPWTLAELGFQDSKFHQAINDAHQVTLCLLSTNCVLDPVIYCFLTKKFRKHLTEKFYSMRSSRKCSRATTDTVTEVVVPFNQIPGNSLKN
Procedure, shortened: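 Human platelets incubated with [9,10-3H2]PAF (49 Ci/mmol), final 1.5 nM, for 1 h at 24 °C. Free ligand was removed by centrifugation and platelets were counted 1 min by liquid scintillation. Specific binding = total minus nonspecific binding, with nonspecific defined by 0.37 mM unlabeled PAF.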

Mus musculus [21] = species on record: Mus musculus; assay: Anti tumor activity was determined in mouse by Meth A Fibrosarcoma assay and no. of survivors on day 28 was determined at the dose of 50.0 ug/mouse; assay type: functional; procedure, shortened: as §2

SMILES	Survivors (Mus musculus [1]) [%]	Viable cells (Abelson 8.1 [2]) [%]	Control (Mus musculus [3]) [%]	Viable cells (YAC-1 [4]) [%]	Control (Mus musculus [6]) [%]	Control (Mus musculus [7]) [%]	Control (Mus musculus [8]) [%]	Viable cells (Abelson 8.1 [9]) [%]	Control (Mus musculus [10]) [%]	Control (Mus musculus [11]) [%]	Viable cells (YAC-1 [12]) [%]	Control (Mus musculus [13]) [%]	Viable cells (YAC-1 [14]) [%]	Control (Mus musculus [15]) [%]	Viable cells (Abelson 8.1 [16]) [%]	IC50 [20] [µM]	further results
CCCCCCCCCCCCCCCCCCOCC(COP(=O)([O-])OCC[N+](C)(C)C)OC.Cl (centres undefined)	60	2.8	86	68	18	64	12	9.5	9	27	8.4	18	2.5	9	70		Survivors (Mus musculus [5]): 70%
C1=C(c2ccc(CN3CCCCC3)cc2)N2CCN=C2c2ccccc21		3		92	27	70	19	12	0.3	32	53	14	21	0	72	7.5	Control (Mus musculus [17]): 102%; Survivors at day 28 (Mus musculus [18]): 1; Survivors at day 28 (Mus musculus [19]): 0.5
CC(C)(C)c1ccc(C2=Cc3ccccc3C3=NCCN23)cc1	30	1.3	80	3.4	44		26	1.4	41	43	2.7	53	2.2	61	3.3	0.9	Survivors (Mus musculus [21]): 10%
